CHRM5 PAM: CHRM5 positive allosteric modulation | P08912 | AID 624038 | 0.3% of 360,000 active | activation, % at 3 µM | CHO-K1 hM5, Fluo-8 calcium, ACh EC20 PAM; 0% = ACh EC20, 100% = ACh EC100;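 active means activation above the run cutoff, the mean activation of all test compounds plus 3 SD, cut at about 18% in these data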
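Assay system: CHO-K1 hM5 cells. Also added: acetylcholine at EC20 concentration, added after compound. Dosing: 3 µM, single dose. Times: compound preincubation 140 s before EC20 acetylcholine addition. Signal: Fluo-8 calcium fluorescence. Measure: % activation relative to EC20 and EC100 ACh responses. Repeats: singlicate, one well per test compound.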
CHRM1 PAM: human CHRM1 positive allosteric modulation; CHO-K1 hM1, Fluo-8 calcium fluorescence, ACh EC20; 0% = ACh EC20, 100% = maximal ACh; activation, % at 3 µM; P11229; 0.088% of 360,000 active; AID 588819; in the data active means activation above about 19%, passing the limit was not always enough
Target sequence (P11229 whole entry, looked up): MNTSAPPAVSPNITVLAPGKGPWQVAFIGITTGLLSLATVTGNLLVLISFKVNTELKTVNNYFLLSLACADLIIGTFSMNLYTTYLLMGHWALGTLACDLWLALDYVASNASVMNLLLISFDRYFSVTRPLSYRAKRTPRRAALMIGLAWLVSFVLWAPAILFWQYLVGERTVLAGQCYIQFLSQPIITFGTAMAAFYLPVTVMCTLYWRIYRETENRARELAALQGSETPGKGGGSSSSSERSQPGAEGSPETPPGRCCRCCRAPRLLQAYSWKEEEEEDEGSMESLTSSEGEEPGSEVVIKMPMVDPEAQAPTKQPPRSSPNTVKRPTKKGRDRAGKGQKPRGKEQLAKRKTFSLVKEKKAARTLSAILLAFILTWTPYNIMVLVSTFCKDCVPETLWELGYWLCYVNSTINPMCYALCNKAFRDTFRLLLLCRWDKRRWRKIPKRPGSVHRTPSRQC
M1 antag: blocks human M1 muscarinic receptor; CHO-K1 hM1, Fluo-8 calcium fluorescence, ACh EC80 antagonist; AID 588852; 1.3% of 360,000 active; P11229; inhibition, % at 3 µM;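 active means percent inhibition above its own plate's cutoff, namely the mean of that plate's compound wells plus 3 SD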;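 further: peak over basal fluorescence ratio during 140 s after agonist addition; 0% = ACh EC80 plus DMSO and 100% = DMSO alone without agonist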
M5 antag: CHRM5 antagonism in calcium assay; CHO-hM5 cells, Fluo-8 calcium fluorescence, ACh EC80; inhibition, % at 3 µM; 0.59% of 360,000 active;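 active means inhibition above a per-plate cutoff, the mean of that plate's test compounds plus 3 SD, cut at about 27% in these data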;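 further: 0% = acetylcholine EC80 with DMSO and 100% = DMSO without agonist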
M1 ag: human M1 muscarinic receptor agonism; activation, % at 3 µM; P11229; CHO-K1 hM1, Fluo-8 calcium fluorescence, agonist mode; 0% DMSO, 100% acetylcholine EC100; 0.33% of 360,000 active;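 active means activation above the run's mean compound activation plus 3 SD, cut at about 16% in these data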;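 further: peak over basal fluorescence ratio within a 140 s kinetic read after compound addition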
M5 ag: CHRM5 agonism in calcium assay; P08912; CHO-K1 hM5 cells, Fluo-8 calcium fluorescence; 0% DMSO wells, 100% maximal acetylcholine response; activation, % at 3 µM; 0.19% of 360,000 active; AID 624037;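 active means activation above the run's mean over test compounds plus 3 SD, cut at about 23% in these data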;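 further: signal is peak over basal fluorescence ratio across the kinetic read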
* = called active by the depositor. A selection: hits, their analogues and other compounds. The true share with any hit is near 2.2%.

SMILES | CHRM5 PAM | CHRM1 PAM | M1 antag | M5 antag | M1 ag | M5 ag
Cc1cc(O)ccc1Nc1cc(-c2cccc(N(C)C)c2)ncn1 | -1.1 | 4.6 | -4.2 | -7.1 | -2.1 | 3.0
c1ccc(CC[C@@H]2CC[C@@H](CCc3ccccc3)N2)cc1 | -29.9 | -27.2 | 32.1* | 18.4 | -14.0 | -11.0
CCOC(=O)C1(CCOC)CCCCC1=O (configuration not stated) | -5.0 | 8.4 | -11.7 | 11.8 | 0.5 | 3.5
CCN(CC)c1ccc(CNc2nnnn2C)cc1 | -16.6 | -30.1 | 60.4* | 20.6 | -9.8 | -22.3
CC(NC(=O)c1ccco1)C(c1cccs1)N1CCN(c2ccccc2)CC1 (configuration not stated) | -3.6 | 2.5 | -7.9 | -0.4 | -7.2 | -0.7
COc1ccc(OC(C)C(=O)Nc2ccc([N+](=O)[O-])cc2)cc1 (configuration not stated) | -11.2 | 8.0 | -8.2 | 3.3 | -4.3 | 2.5
N#C/C(=C\c1ccc(N2CCOCC2)o1)c1ccccc1 | -5.1 | -1.9 | -12.1 | 6.6 | -2.7 | 1.6
COc1ccc(-c2csc(NC(=O)c3ccccc3NS(=O)(=O)c3ccc(C)cc3)n2)cc1 | -19.0 | -13.7 | 16.9 | 32.9* | -5.0 | 1.8
Cc1ccc[n+](C2C(c3ccc([N+](=O)[O-])cc3)C(C#N)=C([S-])NC2(O)C2CC2)c1 (configuration not stated) | -1.8 | -20.2 | 33.3 | 8.8 | -6.5 | -11.9
FC(F)C(F)(F)c1cc(-c2ccc(Cl)cc2)n[nH]1 | -9.5 | -7.1 | 11.5 | 9.0 | 15.8 | 17.3
Cc1ccc(C)c(Cn2nc3c4ccccc4n(Cc4ccccc4)cc-3c2=O)c1 | 3.3 | -6.8 | 61.5* | 2.8 | 64.2* | 0.9
CCCCS/C(=C(/C#N)C(N)=O)c1cc2c([nH]1)CCCC2 | -16.2 | -25.4 | 25.0* | 7.0 | -6.2 | -6.9
Cc1ccc(N/N=C(\C#N)C(N)=S)c(C)c1 | -9.9 | -6.8 | 10.5 | 24.4 | 5.6 | 6.5
COc1ccc(N=C(C)C2C(=O)c3ccccc3C2=O)cc1 | 0.1 | -5.3 | 1.0 | 1.0 | -8.9 | 0.5
Cc1nn(-c2ccccc2)c(-c2ccccc2[N+](=O)[O-])c1CC#N | -5.5 | 8.5 | -9.4 | 2.8 | -7.7 | 1.9
O=C1NC(c2ccccc2)CCO1 (configuration not stated) | 9.3 | 29.3* | -23.3 | -3.7 | 3.2 | -1.6
O=C(Nc1ccccc1)N1CCN2C(=O)c3ccccc3C12c1ccccc1 (configuration not stated) | -1.5 | 0.9 | -21.6 | -7.2 | -3.0 | -4.0
O=C(NNC(=O)c1cccs1)c1ccco1 | 21.5* | 6.0 | 12.1 | 7.2 | -1.8 | 2.0
O=C(Nc1ccc(S(=O)(=O)N2CCOCC2)cc1)c1ccccc1Br | -1.9 | 5.1 | -6.9 | -2.9 | -4.3 | -2.1
Cc1ccc(C(=O)Nc2ccc(S(=O)(=O)Nc3cnc4ccccc4n3)cc2)cc1 | -3.1 | 8.4 | -10.3 | 14.2 | -7.9 | -2.8
CC1(C)Cc2c(sc3nc(N/N=C/c4ccccc4)[nH]c(=O)c23)CO1 | 25.0* | -5.8 | 8.9 | 24.0 | -0.3 | 8.6
O=C(NCc1ccc(F)cc1)c1cc2c(s1)CS(=O)(=O)C2 | -3.7 | 5.1 | -4.5 | 11.7 | -2.1 | -3.4
COc1cccc(C(=O)NCCSCc2c(F)cccc2Cl)c1 | 10.0 | -4.1 | 1.9 | -3.4 | -4.7 | -12.9
CN1CCN(Cc2nnc(-c3ccccc3)o2)CC1 | 0.9 | 0.2 | -2.6 | -1.1 | -2.2 | 0.8
CCC(C)NC(=O)c1ccc(CN2CCc3ccccc3C2)cc1 (configuration not stated) | -2.4 | -25.9 | 65.5* | 11.6 | -8.8 | -15.6
SMILES | CHRM5 PAM | CHRM1 PAM | M1 antag | M5 antag | M1 ag | M5 ag
OCCN(CC#CC(O)(c1ccccc1)C1CCCCC1)CCO (configuration not stated) | -16.9 | -10.6 | 7.7 | 7.1 | -8.2 | -23.7
CCOC(=O)C1=C(C)N(C)C(C)=C(C(=O)OCC)C1c1ccc(C(=O)OC)cc1 | -12.4 | -21.6 | 52.9* | 4.3 | -4.2 | -10.3
CCCOc1ccc(C(O)(CCC)CCN2CCCCC2)cc1 (configuration not stated) | -24.0 | -22.6 | 66.4* | 20.6 | -4.7 | -8.2
Cc1cc2oc(C(=O)Nc3ccc(S(N)(=O)=O)cc3)c(C)c2cc1Cl | 0.8 | -6.5 | 1.7 | 8.2 | -2.6 | -0.3
Cc1cc(C)nc(/N=C(\N)N(Cc2ccccc2)Cc2ccccc2)n1 | -22.7 | -32.9 | 99.6* | 92.5* | -14.1 | -8.8
Cc1ccc(NS(=O)(=O)c2cccc3nsnc23)cc1C | -17.9 | -26.4 | 39.8* | 20.9 | -7.5 | -5.8
CCOC(=O)C1CCCN(C(=S)Nc2ccc(C)cc2C)C1 (configuration not stated) | -6.4 | -28.0 | 83.1* | 10.3 | 84.9* | 35.6*
O=C(COc1ccc(C(=O)NCc2cccnc2)cc1)Nc1cccc(C(F)(F)F)c1 | -9.3 | -18.1 | 35.7* | 8.3 | -2.5 | 3.1
O=C(NCCn1cc(SCc2ccccc2F)c2ccccc21)c1c(F)cccc1F | -15.7 | -19.5 | 31.7* | 14.1 | -4.5 | -0.8
O=C(N[C@@H](Cc1ccccc1)C(=O)N1CCN(S(=O)(=O)c2ccc(F)cc2)CC1)c1ccco1 | -1.5 | 1.2 | -2.5 | 0.9 | -2.3 | -1.4
CC(C)Oc1ccccc1OCCN(C)C | 1.3 | 10.7 | -3.7 | 1.5 | -13.3 | -7.5
O=C(Cn1c(C(=O)OCCO)cc2ccccc21)c1ccccc1 | -1.7 | 4.5 | -16.5 | 9.7 | -0.8 | -4.9
Cc1ccc(-c2c(C(=O)N/N=C/c3ccoc3)nnn2-c2nonc2N)cc1 | 4.6 | 11.9 | -9.4 | -9.1 | 4.2 | 1.5
Cn1cc(C(=O)c2ccc(Cl)cc2)cc1-c1nc2ccccc2n1C | -11.4 | -14.5 | 23.7* | 12.5 | 0.4 | -1.2
O=C(CSc1ccccc1)N1CCN(S(=O)(=O)c2ccccc2)CC1 | -2.7 | 4.5 | -8.3 | 15.6 | -2.4 | -4.5
COc1ccc(OCCN2CCC(C(=O)NC(c3ccc(OC)cc3)c3ccccn3)CC2)cc1 (configuration not stated) | -0.1 | 9.4 | -12.1 | 1.9 | -7.2 | -2.4

Screens as filed in PubChem BioAssay.
